Measured values as given in the array DNA melting data of Ke et al. (doi:10.1101/2024.01.08.574731).

Columns and labels:
[1] = folding enthalpy; higher = less favourable; fluorescence melt of hairpins on a sequencing array, two-state fit; conditions: sodium 0.088 M
Procedure, shortened: (§1)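 Cy3 fluorescence of library hairpins on a sequenced MiSeq flow cell, with annealed Cy3 and quencher oligos, was imaged in 50 mM Na-HEPES pH 8.0, 25 mM NaCl in 2.5 °C steps up to 60 °C. Signals were normalised to pre-quench Cy3 and to control variants. Melting temperature and folding enthalpy came from bootstrapped two-state fits, inverse-variance combined over four replicates. Fitted temperatures were raised by 9.35 °C to match UV melts.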

[2] = melting temperature; fluorescence melt of hairpins on a sequencing array, two-state fit, raised by 9.35 °C to match UV melts; conditions: sodium 0.088 M
Procedure, shortened: as §1

| Sequence | folding enthalpy [1] [kcal/mol] | Tm [2] [°C] |
| --- | --- | --- |
| GACCTAGGAAACCAGGTC (((((.(....).))))) | -35.3 | 45 |
| GGATCACGAAAGTGTCC (((.(((....)))))) | -25.4 | 49.8 |
| GTCCTGGGAAACCGGGAC ((((.((....)).)))) | -39.2 | 55.7 |
| GAATGAGGAAACTCATTC (((((((....))))))) | -37.3 | 52.8 |
| GATCTTGTCAAGATC ((((((...)))))) | -34.2 | 47.4 |
| GTTGTGCGAAAGCAAAC (((.(((....)))))) | -16.5 | 46.8 |
| GAAGCGAAAGCTTC (((((....))))) | -25.7 | 68.1 |
| GTCCGCGAAAGCGGGAC ((((((....))).))) | -12.4 | 63.5 |
| GTGTAGGGAAACTTGCAC (((.(.(....).).))) | -17.7 | 29.4 |
| GGGTGCGAAAGCATTCCC ((((((....)))..))) | -17.4 | 46.9 |
| GTAGGCCCGAAAGGGTAC (((..(((....)))))) | -11.1 | 32.9 |
| GAGCCCGAAAGGGACCTC ((((((....)))..))) | -15.6 | 45 |
| GATCTCCTCGGAGATC ((((((....)))))) | -52.8 | 58 |
| GCGCTGCGAAAGCACTGC ((..(((....)))..)) | -16.8 | 41 |
| GTAGAGACGAAAGTCTAC (((..(((....)))))) | -11.7 | 36 |
| GGATGTGGAAACACATTC (.(((((....))))).) | -25.7 | 47.6 |
| GGGAGGCGAAAGCCCCCC (((.(((....))).))) | -17.2 | 64.8 |
| GGGTACGAAAGTATCCC ((((((....))).))) | -37.3 | 51.8 |
| GCGAGAAGTCGC ((((....)))) | -18.3 | 50.2 |
| GAAAACCGAAAGGTGTTC (((.(((....))).))) | -19.9 | 44.9 |
| GCGAGCGAAAGCTAACGC ((((((....)))..))) | -22.7 | 52.6 |
| GGCCGGGGAAACCTGGCC ((((.((....)).)))) | -38.4 | 68 |
| CGAGCTCGGAAACGATCG (((..(((....)))))) | -6.9 | 27.9 |
| GATCGCTCTTGCGATC ((((((....)))))) | -38.9 | 68 |

| Sequence | folding enthalpy [1] [kcal/mol] | Tm [2] [°C] |
| --- | --- | --- |
| GATCTCCTTTGAGATC ((((((....)))))) | -39.6 | 51.7 |
| GCTGCCACGAAAGTGAGC (((..(((....)))))) | -13.1 | 50.2 |
| GCCGGTGGAAACACCGAC (.(((((....))))).) | -12.4 | 55.3 |
| GGTCCACGAAAGTGACC (((.(((....)))))) | -24.4 | 52.5 |
| GATCGCGGAAACGCGACC (.(((((....))))).) | -10.5 | 49.2 |
| GGGGCAGGAAACTACCCC ((((.((....)).)))) | -29.4 | 49 |
| GGCTAATCGAAAGATGCC (((..(((....)))))) | -27.2 | 45.2 |
| GCTGACGAAAGTCATAGC ((((((....)))..))) | -15.9 | 47.1 |
| GATCAACCATTTGATC ((((((....)))))) | -32.8 | 42.3 |
| GATCCTAATGAGGATC ((((((....)))))) | -34.1 | 50.5 |
| GCTACGCGAAAGCGAGC (((.(((....)))))) | -15.8 | 56.5 |
| GCGTGTGCACGC ((((....)))) | -29.9 | 57.2 |
| GTTGCGGGAAACCGCAGC (.(((((....))))).) | -14.2 | 56.4 |
| GATCTACTCATAGATC ((((((....)))))) | -35.5 | 41.7 |
| GATATGCGAAAGCAAATC (((.(((....))).))) | -24.3 | 40.1 |
| GCGGAACCCCGC ((((....)))) | -21 | 51.3 |
| GTGCGCGAAAGCGAACAC ((((((....)))..))) | -12.6 | 58.5 |
| GGATGGGGAAACCTATCC ((((.((....)).)))) | -29.4 | 47.2 |
| GCATAACGAAAGTTTTGC (((.(((....))).))) | -30.7 | 48.8 |
| GTAGCAGGAAACTGTTAC (((.(((....))).))) | -30.4 | 40.5 |
| GTGATGCGAAAGCACAC (((.(((....)))))) | -25.8 | 53.5 |
| CTAGCGAAAGCTAG (((((....))))) | -19 | 63.2 |
| GCCAACGAAAGTTTGGGC ((((((....)))..))) | -26.9 | 46 |
| GGCACCGAAAGGTAGCC ((((((....))).))) | -36.9 | 61.4 |

| Sequence | folding enthalpy [1] [kcal/mol] | Tm [2] [°C] |
| --- | --- | --- |
| GCCCAGCGAAAGCCAGGC (((..((....))..))) | -20.6 | 55.2 |
| GTGATAGGAAACTGTCAC ((((.((....)).)))) | -36.5 | 45.7 |
| GATCGCTATGGCGATC ((((((....)))))) | -30.2 | 69.1 |
| GGATGCGGAAACGCACCC ((.((((....)))).)) | -27.4 | 52.2 |
| GGGGTCGGAAACGACCTC (.(((((....))))).) | -14.1 | 61.4 |
| GGATACGAAAGTAGTTCC ((((((....)))..))) | -9.9 | 25 |
| GATCGCTAGTGCGATC ((((((....)))))) | -35.2 | 67 |
| GATCATCCTGATGATC ((((((....)))))) | -41.7 | 54.5 |
| GCAATGGGAAACCATCGC ((.((((....)))).)) | -28.8 | 42.1 |
| GAGGCACGAAAGTGTCTC (((.(((....))).))) | -29 | 64.5 |
| GATCTTGGATAAGATC ((((((....)))))) | -30.6 | 49.4 |
| GTCGAAGGAAACTCCGAC ((((.((....)).)))) | -27.6 | 42.1 |
| GGACCGCCGAAAGGCTCC (((..(((....)))))) | -10 | 32.2 |
| GATCTGTCAACAGATC ((((((....)))))) | -39.1 | 51.6 |
| GAATAAGCGAAAGCTTTC (((..(((....)))))) | -9.51 | 25.7 |
| GAATCGGGAAACCGGTTC (((.(((....))).))) | -35.8 | 50.2 |
| GTGGGGACGAAAGTCCAC (((..(((....)))))) | -15.4 | 61.8 |
| GGAAACCGAAAGGTATCC (((.(((....))).))) | -22.7 | 48.4 |
| GTCTTACGAAAGTAGAC (((.(((....)))))) | -23.8 | 43.4 |
| GCTGTCGAAAGACGAAGC ((((((....)))..))) | -18.4 | 44.3 |
| GATCGATAATTCGATC ((((((....)))))) | -39.6 | 51.2 |
| GCGGCATCCGC ((((...)))) | -17.9 | 54.8 |
| GATCAGGTTCCTGATC ((((((....)))))) | -47.5 | 53.7 |
| GGCGTCGGAAACGGTGCC (((..((....))..))) | -30.6 | 51.6 |

| Sequence | folding enthalpy [1] [kcal/mol] | Tm [2] [°C] |
| --- | --- | --- |
| GATCTCTAAGAGATC ((((((...)))))) | -31.5 | 51.5 |
| GATCATTGTATGATC ((((((...)))))) | -30.9 | 49.5 |
| GGAGACCGAAAGGTATCC (((.(((....))).))) | -41.4 | 61.4 |
| GGCACTCCGAAAGGAGCC (((..(((....)))))) | -9.55 | 35.2 |
| GGTAATGGAAACACTACC ((((.((....)).)))) | -15.4 | 30.1 |
| GATCACTGCGGTGATC ((((((....)))))) | -38 | 61.9 |
| GATCAAACTCTTGATC ((((((....)))))) | -33.9 | 40.5 |
| GCCCAGCGAAAGCTGAGC ((.((((....)))).)) | -15.2 | 63.3 |
| GTCATCGAAAGATTGGAC ((((((....)))..))) | -17.7 | 30.9 |
| GAGTGCCGAAAGGCCCTC (((.(((....))).))) | -18.3 | 51.3 |
| GATCCCGATTGGGATC ((((((....)))))) | -36 | 59.1 |
| GGAGGCGAAAGCCTGTCC ((((((....)))..))) | -8.31 | 38 |
| GTTTCCCCGAAAGGGAAC (((..(((....)))))) | -13.7 | 38.5 |
| GCTGAACGAAAGTTAAGC (((.(((....))).))) | -31.4 | 50.6 |
| ATTTCGAAAGAAAT (((((....))))) | -16 | 42.1 |
| CGCCCGGAAACGGCTGCG ((((((....)))..))) | -21.1 | 46.2 |
| GATCGTTACCACGATC ((((((....)))))) | -45.6 | 54.3 |
| GTTATAGGAAACTATAAC (((((((....))))))) | -35.5 | 45.4 |
| GACAATGCGAAAGCAGTC (((..(((....)))))) | -14 | 40.4 |
| GATCCGACAACGGATC ((((((....)))))) | -35 | 57 |
| GTCCTTCCGAAAGGAGAC (((..(((....)))))) | -11.4 | 28.1 |
